Source: ChEMBL document CHEMBL1177873, “Synthesis and evaluation of some new benzothiazole derivatives as potential antimicrobial agents” (Eur J Med Chem, 2010)
The source made the active and inactive calls.

Assays:
[1] = system: Bacillus subtilis; assay: Antibacterial activity against Bacillus subtilis MTCC 441 at 1 ug/ml after 24 hrs by cup-plate method; type: functional, organism-based
Outline: (§1)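 Cup-plate diffusion in nutrient agar, incubated 24 h at 37 °C. Compounds dissolved in DMF and tested at the single concentration given in the line. DMF served as the solvent control and ciprofloxacin as the reference standard. Read-out is the zone of inhibition diameter in mm.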

[2] = system: Bacillus subtilis; assay: Antibacterial activity against Bacillus subtilis MTCC 441 at 10 ug/ml after 24 hrs by cup-plate method; type: functional, organism-based; outline: as §1
[3] = system: Bacillus subtilis; assay: Antibacterial activity against Bacillus subtilis MTCC 441 at 100 ug/ml after 24 hrs by cup-plate method; type: functional, organism-based; outline: as §1
[4] = system: Bacillus subtilis; assay: Antibacterial activity against Bacillus subtilis MTCC 441 at 500 ug/ml after 24 hrs by cup-plate method; type: functional, organism-based; outline: as §1
[5] = system: Bacillus subtilis; assay: Antibacterial activity against Bacillus subtilis MTCC 441 after 24 hrs; type: functional; details: MTCC 441, 24 h
Outline: (§2)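 MIC was taken as the lowest concentration giving 100% growth inhibition relative to a drug-free control, after 24 h at 37 °C in nutrient agar. Compounds were dissolved in DMF, and ciprofloxacin was the reference.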

[6] = system: Bacillus subtilis; assay: Antibacterial activity against Bacillus subtilis MTCC 441 at 200 ug/ml after 24 hrs by cup-plate method; type: functional, organism-based; outline: as §1
[7] = system: Escherichia coli; assay: Antibacterial activity against Escherichia coli MTCC 443 at 1 ug/ml after 24 hrs by cup-plate method; type: functional, organism-based; outline: as §1
[8] = system: Escherichia coli; assay: Antibacterial activity against Escherichia coli MTCC 443 at 10 ug/ml after 24 hrs by cup-plate method; type: functional, organism-based; outline: as §1
[9] = system: Escherichia coli; assay: Antibacterial activity against Escherichia coli MTCC 443 at 100 ug/ml after 24 hrs by cup-plate method; type: functional, organism-based; outline: as §1
[10] = system: Escherichia coli; assay: Antibacterial activity against Escherichia coli MTCC 443 at 200 ug/ml after 24 hrs by cup-plate method; type: functional, organism-based; outline: as §1
[11] = system: Escherichia coli; assay: Antibacterial activity against Escherichia coli MTCC 443 at 500 ug/ml after 24 hrs by cup-plate method; type: functional, organism-based; outline: as §1
[12] = system: Streptomyces griseus; assay: Antibacterial activity against Streptomyces griseus MTCC 1540 at 1 ug/ml after 24 hrs by cup-plate method; type: functional, organism-based; outline: as §1
[13] = system: Streptomyces griseus; assay: Antibacterial activity against Streptomyces griseus MTCC 1540 at 10 ug/ml after 24 hrs by cup-plate method; type: functional, organism-based; outline: as §1
[14] = system: Streptomyces griseus; assay: Antibacterial activity against Streptomyces griseus MTCC 1540 at 100 ug/ml after 24 hrs by cup-plate method; type: functional, organism-based; outline: as §1
[15] = system: Streptomyces griseus; assay: Antibacterial activity against Streptomyces griseus MTCC 1540 at 200 ug/ml after 24 hrs by cup-plate method; type: functional, organism-based; outline: as §1
[16] = system: Streptomyces griseus; assay: Antibacterial activity against Streptomyces griseus MTCC 1540 at 500 ug/ml after 24 hrs by cup-plate method; type: functional, organism-based; outline: as §1
[17] = system: Streptomyces griseus; assay: Antibacterial activity against Streptomyces griseus MTCC 1540 after 24 hrs; type: functional; details: MTCC 1540, 24 h; outline: as §2
[18] = system: Bacillus subtilis; assay: Antibacterial activity against Bacillus subtilis MTCC 441 at 10 ug/ml after 24 hrs by cup-plate method relative to ciprofloxacin; type: functional, organism-based
[19] = system: Escherichia coli; assay: Antibacterial activity against Escherichia coli MTCC 443 at 10 ug/ml after 24 hrs by cup-plate method relative to ciprofloxacin; type: functional, organism-based
[20] = system: Escherichia coli; assay: Antibacterial activity against Escherichia coli MTCC 443 after 24 hrs; type: functional; details: MTCC 443, 24 h; outline: as §2
[21] = system: Candida albicans; assay: Antifungal activity against Candida albicans MTCC 227 at 30 ug/ml after 48 hrs by cup-plate method; type: functional; details: MTCC 227, 48 h, read-out: DIZ
Outline: (§3)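 Cup-plate diffusion on Sabouraud's dextrose agar, incubated 48 h at 28 °C. Compounds in DMF, which also served as the control, with fluconazole as the reference standard.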

[22] = system: Aspergillus niger; assay: Antifungal activity against Aspergillus niger MTCC 282 at 30 ug/ml after 48 hrs by cup-plate method; type: functional; details: MTCC 282, 48 h, read-out: DIZ; outline: as §3
[23] = system: Bacillus subtilis; assay: Antibacterial activity against Bacillus subtilis MTCC 441 at 100 ug/ml after 24 hrs by cup-plate method relative to ciprofloxacin; type: functional, organism-based
[24] = system: Escherichia coli; assay: Antibacterial activity against Escherichia coli MTCC 443 at 100 ug/ml after 24 hrs by cup-plate method relative to ciprofloxacin; type: functional, organism-based
[25] = system: Streptomyces griseus; assay: Antibacterial activity against Streptomyces griseus MTCC 1540 at 10 ug/ml after 24 hrs by cup-plate method relative to ciprofloxacin; type: functional, organism-based
[26] = system: Streptomyces griseus; assay: Antibacterial activity against Streptomyces griseus MTCC 1540 at 100 ug/ml after 24 hrs by cup-plate method relative to ciprofloxacin; type: functional, organism-based
[27] = system: Bacillus subtilis; assay: Antibacterial activity against Bacillus subtilis MTCC 441 at 200 ug/ml after 24 hrs by cup-plate method relative to ciprofloxacin; type: functional, organism-based

O=C(O)c1cn(C2CC2)c2cc(N3CCNCC3)c(F)cc2c1=O [CIPROFLOXACIN]
inactive: Activity [1] | Activity [7] | Activity [12]
active: Activity [2] | Activity [3] | Activity [4] | Activity [6] | Activity [8] | Activity [9] | Activity [10] | Activity [11] | Activity [13] | Activity [14] | Activity [15] | Activity [16]
10 µg/mL: MIC [5] | MIC [17]

CN(C)c1ccc(/C=N/n2c(S)nnc2CCNc2nc3ccccc3s2)cc1
16 mm: zone of inhibition at 30 µg/mL [21]
inactive: Activity [1] | Activity [18] | Activity [7] | Activity [12] | Activity [13]
100 µg/mL: MIC [5] | MIC [20] | MIC [17]
10 mm: zone of inhibition at 30 µg/mL [22]
active: Activity [3] | Activity [4] | Activity [6] | Activity [19] | Activity [9] | Activity [10] | Activity [11] | Activity [14] | Activity [15] | Activity [16]

O=[N+]([O-])c1ccccc1/C=N/n1c(S)nnc1CCNc1nc2ccccc2s1
200 µg/mL: MIC [5] | MIC [20] | MIC [17]
< 10 mm: zone of inhibition at 30 µg/mL [21]
active: Activity [23] | Activity [4] | Activity [6] | Activity [24] | Activity [10] | Activity [11] | Activity [26] | Activity [15] | Activity [16]
inactive: Activity [1] | Activity [18] | Activity [7] | Activity [8] | Activity [12] | Activity [25]
10 mm: zone of inhibition at 30 µg/mL [22]

O=[N+]([O-])c1cccc(/C=N/n2c(S)nnc2CCNc2nc3ccccc3s2)c1
active: Activity [23] | Activity [4] | Activity [6] | Activity [10] | Activity [11] | Activity [26] | Activity [15] | Activity [16]
10 mm: zone of inhibition at 30 µg/mL [21]
inactive: Activity [1] | Activity [2] | Activity [7] | Activity [19] | Activity [24] | Activity [12] | Activity [13]
200 µg/mL: MIC [5] | MIC [20] | MIC [17]
< 10 mm: zone of inhibition at 30 µg/mL [22]

COc1ccc(/C=N/n2c(S)nnc2CCNc2nc3ccccc3s2)cc1OC
Active: Activity [27]
500 µg/mL: MIC [5]
inactive: Activity [1] | Activity [2] | Activity [23] | Activity [7] | Activity [8] | Activity [12] | Activity [13]
100 µg/mL: MIC [20] | MIC [17]
active: Activity [4] | Activity [9] | Activity [10] | Activity [11] | Activity [14] | Activity [15] | Activity [16]
22 mm: zone of inhibition at 30 µg/mL [21] | zone of inhibition at 30 µg/mL [22]
